Laboratory results as given in ChEMBL document CHEMBL4834426, “Antimalarial Benzimidazole Derivatives Incorporating Phenolic Mannich Base Side Chains Inhibit Microtubule and Hemozoin Formation: Structure-Activity Relationship and In Vivo Oral Efficacy Studies” (J Med Chem, 2021).
Converted amounts (≈) assume the structure as drawn. The source made the active and inactive calls. The calls are words filed in the database; no cut-off is given here.

Key:
[1] = Metabolic stability in mouse liver microsomes assessed as compound remaining at 1 uM incubated for 30 mins by LC-MS/MS analysis; assay type: ADME, Microsome; details: read-out: Stabilty
How it was run: (§1)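 Single-point design: 1 μM compound with 0.4 mg/mL liver microsomes in 0.1 M phosphate buffer pH 7.4 for 30 min. Quenched with ice-cold acetonitrile containing carbamazepine internal standard, centrifuged, analyzed by LC−MS/MS. Percent remaining from internal-standard-corrected peak areas at 30 min versus 0 min. Propranolol, midazolam and MMV390048 as controls.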

[2] = system: Hemozoin; assay: Inhibition of beta-hematin formation […] incubated for 5 hrs by NP40 detergent-mediated assay
How it was run: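 Cell-free β-hematin formation assay in NP-40 (305.5 μM) lipid-mimic medium. Compounds from 20 mM stock serially diluted across wells, in duplicate. Hematin suspended in 1 M acetate buffer pH 4.8; plates incubated ~5 h at 37 °C. Then pyridine solution (with HEPES pH 7.4) and acetone added; absorbance at 405 nm. IC₅₀ by curve fit.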

[3] = Clearance in Balb/c mouse at 3 mg/kg, iv measured up to 24 hrs by LC-MS/MS analysis; assay type: ADME, organism-based; details: in vivo
How it was run: (§2)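 Intravenous dosing in male Balb/c mice, fed ad libitum. Tail-vein blood sampled into heparinized tubes at 0.17, 0.5, 1, 3, 5, 7, 9 and 24 h, frozen at −80 °C. Blood extracted by acetonitrile protein precipitation with internal standard; LC−MS/MS quantitation, LOQ 2 ng/mL. Noncompartmental analysis based on curve stripping.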

[4] = Resistance index, ratio of IC50 for antimalarial activity against asexual blood stage multi drug-resistant Plasmodium falciparum K1 to IC50 for antimalarial activity against asexual blood stage drug-sensitive Plasmodium falciparum NF54; assay type: functional
How it was run: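 Resistance index is IC₅₀(K1)/IC₅₀(NF54). Both IC₅₀s came from the [³H]-hypoxanthine incorporation assay, as means of ≥2 independent experiments.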

[5] = system: CHO; assay: Cytotoxicity against CHO cells assessed as inhibition of cell viability by MTT assay; assay type: cell-based; details: Cricetulus griseus
[6] = Oral bioavailability in Balb/c mouse at 10 mg/kg measured up to 24 hrs by LC-MS/MS analysis; assay type: ADME, organism-based; details: in vivo
How it was run: (§3)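 Male Balb/c mice, not fasted, food and water ad libitum; single oral dose. Tail-vein blood into heparinized tubes at 0.5, 1, 3, 5, 7, 9 and 24 h, stored at −80 °C. Whole blood protein-precipitated with acetonitrile containing internal standard, analyzed by LC−MS/MS (LOQ 2 ng/mL). Parameters by noncompartmental analysis with curve stripping. Mean of three mice per point.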

[7] = Cmax in Balb/c mouse at 10 mg/kg, po measured up to 24 hrs by LC-MS/MS analysis; assay type: ADME, organism-based; set-up: route oral, dose 10 mg/kg, time <=24; details: in vivo; how it was run: as §3
[8] = system: Plasmodium falciparum; assay: Antiplasmodial activity against […] Plasmodium falciparum NF54 late gametocytes transfected with GFP-Luc […] at 5 uM incubated for 48 hrs by microscopy based luciferase reporter gene assay relative to control; assay type: functional
How it was run: (§4)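 NF54-Pfs16-GFP-Luc gametocytes, assays set up day 5 (early, stage II/III) or day 10 (late, stage IV/V). Culture at 2−3% gametocytemia, 1.5% hematocrit, 48 h drug exposure at 37 °C under 90% N₂/5% O₂/5% CO₂. Lysates mixed with luciferin; bioluminescence read with 10 s integration. Dual-point: one biological repeat in technical triplicate. Methylene blue (5 μM) reference.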

[9] = system: Plasmodium falciparum; assay: Antiplasmodial activity against […] Plasmodium falciparum NF54 late gametocytes transfected with GFP-Luc […] at 1 uM incubated for 48 hrs by microscopy based luciferase reporter gene assay relative to control; assay type: functional; how it was run: as §4
[10] = Selectivity index, ratio of IC50 for Cytotoxicity against CHO cells assessed as inhibition of cell viability by MTT assay to IC50 for antimalarial activity against asexual blood stage Plasmodium falciparum NF54 assessed as reduction in parasitemia incubated up to 72 hrs by [3H]hypoxanthine incorporation assay; assay type: toxicity, cell-based; details: hamster, read-out: Selectivity Index
How it was run: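 Selectivity index is IC₅₀(CHO)/IC₅₀(NF54). […] IC₅₀ came from nonlinear dose-response fitting. Parasite IC₅₀ came from the [³H]-hypoxanthine assay.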

[11] = system: Plasmodium falciparum; assay: Antimalarial activity against asexual blood stage drug-sensitive Plasmodium falciparum NF54 infected in erythrocytes assessed as reduction in parasitemia incubated up to 72 hrs by [3H]hypoxanthine incorporation assay; assay type: functional, organism-based
How it was run: (§5)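 [³H]-Hypoxanthine incorporation assay (modified) on asexual blood-stage P. falciparum in vitro. IC₅₀ values are means of ≥2 independent experiments.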

[12] = system: Hemozoin; assay: Inhibition of Beta-hematin in early ring stage Plasmodium falciparum parasitized red blood cells assessed as hemozoin formation formation after 32 hrs by Giemsa staining based haemocytometric counting method
[13] = AUC (0 to t) in Balb/c mouse at 10 mg/kg, po measured up to 24 hrs by LC-MS/MS analysis; assay type: ADME, organism-based; set-up: dose 10 mg/kg, time <=24; details: in vivo; how it was run: as §3
[14] = system: Plasmodium falciparum; assay: Antiplasmodial activity against […] Plasmodium falciparum NF54 early gametocytes transfected with GFP-Luc […] at 1 uM incubated for 48 hrs by microscopy based luciferase reporter gene assay relative to control; assay type: functional; how it was run: as §4
[15] = Kinetic solubility of the compound in pH 6.5 incubated for 24 hrs by HPLC-DAD analysis; assay type: physicochemical; details: buffer, read-out: Kinetic_solubility
How it was run: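 Miniaturized shake-flask method. 10 mM DMSO stock dried down, phosphate buffer pH 6.5 added, shaken 24 h at 25 °C. Centrifuged 3500g for 15 min; supernatant analyzed by HPLC-DAD against 10−220 μM DMSO calibration curve. Reserpine, hydrocortisone and MMV390048 as controls.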

[16] = AUC (0 to t) in Balb/c mouse at 3 mg/kg, iv measured up to 24 hrs by LC-MS/MS analysis; assay type: ADME, organism-based; set-up: dose 3 mg/kg, time <=24; details: in vivo; how it was run: as §2
[17] = Metabolic stability in rat liver microsomes assessed as compound remaining at 1 uM incubated for 30 mins by LC-MS/MS analysis; assay type: ADME, Microsome; details: read-out: Stabilty; how it was run: as §1
[18] = system: Plasmodium falciparum; assay: Antiplasmodial activity against […] Plasmodium falciparum NF54 early gametocytes transfected with GFP-Luc […] at 5 uM incubated for 48 hrs by microscopy based luciferase reporter gene assay relative to control; assay type: functional; how it was run: as §4
[19] = Tmax in Balb/c mouse at 10 mg/kg, po measured up to 24 hrs by LC-MS/MS analysis; assay type: ADME, organism-based; details: in vivo; how it was run: as §3
[20] = system: Plasmodium falciparum; assay: Antimalarial activity against asexual blood stage multi drug-resistant Plasmodium falciparum K1 infected in erythrocytes assessed as reduction in parasitemia incubated up to 72 hrs by [3H]hypoxanthine incorporation assay; assay type: functional, organism-based; how it was run: as §5
[21] = Volume of distribution at steady state in Balb/c mouse at 3 mg/kg, iv measured up to 24 hrs by LC-MS/MS analysis; assay type: ADME, organism-based; details: in vivo, read-out: Vdss; how it was run: as §2
[22] = system: Plasmodium berghei; assay: Antimalarial activity against GFP-transfected Plasmodium berghei ANKA infected in NMRI mouse model assessed as reduction in parasitemia at 50 mg/kg, po dosed 4 times relative to control; assay type: functional; set-up: scale not given: the % may be the effect or the level left
How it was run: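 Mice (n = 3) infected with GFP-transfected P. berghei ANKA. Compound in 70% Tween-80/30% ethanol, diluted 10-fold in water, given orally at 4, 24, 48 and 72 h post-infection. Blood taken day 4 (96 h); parasitemia by flow cytometry, detection limit 0.1%. Activity = difference in mean % parasitemia between control and treated, as % of control.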

[23] = Volume of distribution in Balb/c mouse at 3 mg/kg, iv measured up to 24 hrs by LC-MS/MS analysis; assay type: ADME, organism-based; details: in vivo; how it was run: as §2
[24] = Metabolic stability in human liver microsomes assessed as compound remaining at 1 uM incubated for 30 mins by LC-MS/MS analysis; assay type: ADME, Microsome; details: read-out: Stabilty; how it was run: as §1
[25] = system: Plasmodium falciparum NF54; assay: Inhibition of tubulin polymerization in asexual blood stage Plasmodium falciparum NF54 at 600 nM incubated for 24 hrs by tubulin tracker Oregon Green staining method
How it was run: (§6)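 Treatment at 600 nM for asexual parasites (~1% parasitemia, 5% hematocrit, sorbitol-synchronized rings) or 2400 nM for early gametocytes (~2% gametocytemia, 2% hematocrit, 20% I/60% II/20% III). 24 h at 37 °C, 90% N₂/5% CO₂/5% O₂, DMSO <0.1%. Stained with 250 nM Tubulin Tracker Oregon Green 488 for 30 min and Hoechst (100 nM) for 10 min. PBS-washed, imaged live by confocal microscopy. Colchicine (20 μM) positive control.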

[26] = system: Plasmodium falciparum NF54; assay: Inhibition of tubulin polymerization in […] Plasmodium falciparum NF54 early gametocytes at 2400 nM incubated for 24 hrs by tubulin tracker Oregon Green staining method; how it was run: as §6
[27] = system: Plasmodium falciparum NF54; assay: Inhibition of tubulin polymerization in asexual stage (I) Plasmodium falciparum NF54 early gametocytes at 2400 nM incubated for 24 hrs by tubulin tracker Oregon Green staining method; how it was run: as §6
[28] = system: Plasmodium falciparum NF54; assay: Inhibition of tubulin polymerization in asexual stage (II) Plasmodium falciparum NF54 early gametocytes at 2400 nM incubated for 24 hrs by tubulin tracker Oregon Green staining method; how it was run: as §6
[29] = Inhibition of tubulin polymerization in asexual blood stage Plasmodium falciparum NF54

Compound	remaining at 0.5 h, 1 µM [1] [%]	IC50 [2] [µM]	Ratio IC50 [4]	IC50 [5] [µM]	inhibition at 5 µM [8] [%]	inhibition at 1 µM [9] [%]	selectivity ratio at 72 h [10]	IC50 [11] [µM]	Activity [12]	inhibition at 1 µM [14] [%]	solubility kinetic at 24 h [15] [µM]	remaining at 0.5 h, 1 µM [17] [%]	inhibition at 5 µM [18] [%]	IC50 [20] [µM]	Activity [22] [%]	remaining at 0.5 h, 1 µM [24] [%]	other results
CCNCc1cc(Cl)cc(Nc2nc3cc(F)c(F)cc3[nH]2)c1O	98	7.15	3.12	> 50	0	0	> 200	0.25	Active	0	12 (≈ 4.23 µg/mL)	> 99	35	0.78	<40	> 99	clearance [3]: 151 mL/min/kg; bioavailability [6]: 5%; Cmax [7]: 26 nM; AUCt [13]: 11 µmol·min/L; AUCt [16]: 65 µmol·min/L; Tmax [19]: 42 min; Vd [21]: 58 L/kg; Vd [23]: 96 L/kg
CCNCc1cc(Cl)cc(Nc2nc3ccccc3[nH]2)c1O	97	12.7	2.93	> 50	31	0	> 166	0.3	Active	0	200 (≈ 63.4 µg/mL)	98	23	0.88	<40	93	inhibition [25]: Active; inhibition [26]: Active; inhibition [27]: inactive; inhibition [28]: Active
COC(=O)Nc1nc2cc(C(=O)c3ccccc3)ccc2[nH]1 [MEBENDAZOLE]	–	–	–	–	–	–	–	–	–	–	–	–	–	–	–	–	IC50 [29]: 200 µM
